Assay results as given in ChEMBL document CHEMBL1147810, “Novel combretastatin analogues endowed with antitumor activity” (J Med Chem, 2006).
Active and inactive are the calls of the source. The calls are words filed in the database; no cut-off is given here.

What was measured:
[1] = tested on: BMEC; assay: Antiproliferative activity against bovine BMEC; format: functional, cell-based; settings: Bos taurus
Summary of the method: (§1)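 Cells plated, then exposed 24 h after seeding to graded drug concentrations for 24 h. Drug removed, 48 h recovery in drug-free medium, surviving cells stained with sulforhodamine B (OD 564). […] BMEC: primary bovine adrenal cultures in DMEM, 20% FCS, heparin, brain extract.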

[2] = tested on: MCF7; assay: Antiproliferative activity against human MCF7 cells; format: functional, cell-based; summary of the method: as §1
[3] = tested on: IGROV-1; assay: Antiproliferative activity against human IGROV1 cells; format: functional, cell-based; summary of the method: as §1
[4] = tested on: MCF7-DOX; assay: Antiproliferative activity against doxorubicin-resistant human MCF7-dx cells; format: functional, cell-based; summary of the method: as §1
[5] = tested on: NCI-H460; assay: Antitumor activity in CD1 mice implanted with NCI-H460 xenografts at 60 mg/kg, po; format: functional, organism-based; design: dose 60 mg/kg; settings: Homo sapiens
Summary of the method: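 NCI-H460 cells (3.0 × 10⁶ in HBSS) injected sc into right flank of female CD-1 nude mice; groups of eight once tumors reached ~30 mg (day 5). Oral 60 mg/kg twice daily, 5 days/week for 3 weeks; controls got vehicle. Caliper volumes (length × width²/2) twice weekly; toxicity scored as % max body-weight loss; Mann-Whitney U test.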

[6] = tested on: MeWo; assay: Antiproliferative activity against human MeWo cells; format: functional, cell-based; summary of the method: as §1
[7] = tested on: HUVEC; assay: Antiproliferative activity against human HUVEC; format: functional, cell-based; summary of the method: as §1
[8] = tested on: A2780; assay: Antiproliferative activity against doxorubicin-resistant human A2780-dx cells; format: functional, cell-based; summary of the method: as §1
[9] = tested on: NCI-H460; assay: Antiproliferative activity against human H460 cells; format: functional, cell-based; summary of the method: as §1
[10] = tested on: A2780; assay: Antiproliferative activity against human A2780 cells; format: functional, cell-based; summary of the method: as §1
[11] = tested on: HCT-116; assay: Antiproliferative activity against human HCT116 cells; format: functional, cell-based; summary of the method: as §1
[12] = tested on: NCI-H460; assay: Cell cycle arrest in NCI-H460 cells by accumulation at G1/0 phase cell at 3 nM post 24 hrs treatment and 24 hrs recovery; format: functional, Homo sapiens
[13] = tested on: NCI-H460; assay: Cell cycle arrest in NCI-H460 cells by accumulation at S phase cell at 3 nM post 24 hrs treatment and 48 hrs recovery
[14] = tested on: NCI-H460; assay: Cell cycle arrest in NCI-H460 cells by accumulation at G2/M phase cell at 3 nM post 24 hrs treatment and 24 hrs recovery
[15] = tested on: NCI-H460; assay: Cell cycle arrest in NCI-H460 cells by accumulation at S phase cell at 3 nM post 24 hrs treatment
[16] = tested on: NCI-H460; assay: Cell cycle arrest in NCI-H460 cells by accumulation at S phase cell at 3 nM post 24 hrs treatment and 24 hrs recovery
[17] = tested on: NCI-H460; assay: Cell cycle arrest in NCI-H460 cells by accumulation at G2/M phase cell at 3 nM post 24 hrs treatment
[18] = tested on: NCI-H460; assay: Cell cycle arrest in NCI-H460 cells by accumulation at G2/M phase cell at 3 nM post 24 hrs treatment and 48 hrs recovery
[19] = tested on: NCI-H460; assay: Cell cycle arrest in NCI-H460 cells by accumulation at G1/0 phase cell at 3 nM post 24 hrs treatment and 48 hrs recovery; format: functional, Homo sapiens
[20] = tested on: NCI-H460; assay: Cell cycle arrest in NCI-H460 cells by accumulation at G1/0 phase cell at 3 nM post 24 hrs treatment; format: functional, Homo sapiens

COc1cc(/C=C/c2cc(OC)c3ccoc3c2)cc(OC)c1OC
IC50 [1]: 75 µM

COc1cc(/C=C/c2cc(O)c3c(-c4ccccc4)csc3c2)cc(OC)c1OC
IC50 [1]: > 20 µM

COc1cc(/C=C/c2cc(O)c3cc(-c4ccccc4)sc3c2)cc(OC)c1OC
IC50 [1]: 38 µM

COc1cc(/C=C/c2cc(O)c3cc(C)oc3c2)cc(OC)c1OC
IC50 [1]: 12.3 µM

COc1cc(/C=C\c2cc(O)c3cc(-c4ccccc4)sc3c2)cc(OC)c1OC
IC50 [1]: 23 µM

COc1cc(/C=C\c2cc(OP(=O)(O)O)c3ccsc3c2)cc(OC)c1OC
IC50 [2]: 0.639 µM | IC50 [3]: 1.61 µM | IC50 [4]: 0.487 µM | IC50 [1]: 0.64 µM | Activity [5]: Active | IC50 [6]: 0.83 µM | IC50 [7]: 0.083 µM | IC50 [8]: 0.75 µM | IC50 [9]: 0.62 µM | IC50 [10]: 0.5 µM | IC50 [11]: 3 µM

COc1cc(/C=C/c2cc(O)c3cc(-c4ccccc4)oc3c2)cc(OC)c1OC
IC50 [1]: > 20 µM

COc1ccc(/C=C\c2cc(OC)c(OC)c(OC)c2)cc1O [COMBRETASTATIN A4]
IC50 [2]: 0.002 µM | IC50 [3]: 0.0103 µM | Activity [12]: 62% | IC50 [4]: 0.0023 µM | Activity [13]: 18% | IC50 [6]: 0.004 µM | IC50 [7]: 0.0015 µM | IC50 [8]: 0.00166 µM | Activity [14]: 16% | Activity [15]: 12% | Activity [16]: 22% | Activity [17]: 79% | Activity [18]: 27% | IC50 [10]: 0.00219 µM | IC50 [11]: 0.0019 µM | Activity [19]: 55% | Activity [20]: 8%

COc1cc(/C=C\c2cc(OC)c3ccoc3c2)cc(OC)c1OC
IC50 [1]: 7.5 µM

COc1cc(/C=C\c2cc(O)c3cc(C)sc3c2)cc(OC)c1OC
IC50 [1]: 0.023 µM

COc1cc(/C=C\c2ccc3cc[nH]c3c2)cc(OC)c1OC
IC50 [1]: 0.028 µM

COc1cc(/C=C\c2cc(O)c3c(-c4ccccc4)csc3c2)cc(OC)c1OC
IC50 [1]: > 2 µM

COc1cc(/C=C\c2cc(O)c3cc(C)oc3c2)cc(OC)c1OC
IC50 [1]: 0.093 µM

COc1cc(/C=C/c2cc(O)c3cc(C)sc3c2)cc(OC)c1OC
IC50 [1]: 0.84 µM

COc1cc(/C=C\c2cc(O)c3cc(-c4ccccc4)oc3c2)cc(OC)c1OC
IC50 [1]: > 2 µM

COc1cc(/C=C/c2ccc3cc[nH]c3c2)cc(OC)c1OC
IC50 [1]: 1.9 µM
